The test system of assay [1] is HCT-116. Put plainly: Induction of apoptosis in human HCT-116 cells assessed as early apoptotic cells at 5 uM measured after 24 hrs by annexin-V/FITC staining based flow cytometry analysis (reference value: 0.3 %). It counts as functional. On the technique in general: In flow cytometry, cells or beads pass a laser one at a time.
Assay [2] addresses T1, Tubulin (Homo sapiens) (UniProt P68371+Q9H4B7+P0DPH7+P68366+Q13509+Q71U36+P04350+Q3ZCM7+P07437+P68363+Q9BQE3+Q6PEY2+Q13885+Q9BVA1+Q9BUF5). Put plainly: Inhibition of tubulin polymerization in human HCT-116 cells assessed as cell cycle arrest at G1/G0 phase at 12.5 uM measured after 24 hrs by propidium iodide staining based analysis. Also on record: scale not given: the % may be the effect or the level left.

For assay [3], the system named is HCT-116. The experiment in a line: Induction of apoptosis in human HCT-116 cells assessed as necrotic cells at 5 uM measured after 24 hrs by annexin-V/FITC staining based flow cytometry analysis (reference value: 0.2 %). It is filed as functional.
For assay [4], the system named is HCT-116. Put plainly: Induction of apoptosis in human HCT-116 cells assessed as live cells at 5 uM measured after 24 hrs by annexin-V/FITC staining based flow cytometry analysis (reference value: 97.1 %). It is filed as functional.
The subject of assay [5] is HCT-116. Put plainly: Antiproliferative activity against human HCT-116 cells assessed as inhibition of cell proliferation measured after 48 hrs by MTT assay. It counts as functional, cell-based. Conditions: HCT-116, 48 h. The essentials:
(§1)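 Cells were exposed to test compounds at 1, 5, 10 and 25 µM for 48 h, with each concentration run in triplicate. Untreated cells served as control. Cell viability was measured and IC₅₀ values were derived as mean ± SD of three independent experiments.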

In assay [6] the target is T1, Tubulin (Homo sapiens). The experiment in a line: Inhibition of tubulin polymerization in human HCT-116 cells assessed as cell cycle arrest at G2/M phase at 12.5 uM measured after 24 hrs by propidium iodide staining based analysis. Also on record: scale not given: the % may be the effect or the level left.
For assay [7], the system named is HCT-116. The experiment in a line: Induction of apoptosis in human HCT-116 cells assessed as late apoptotic cells at 5 uM measured after 24 hrs by annexin-V/FITC staining based flow cytometry analysis (reference value: 2.4 %). It counts as functional.
In a further assay the test system is HT-29. Put plainly: Antiproliferative activity against human HT-29 cells assessed as inhibition of cell proliferation measured after 48 hrs by MTT assay. It is filed as functional, cell-based. The settings on record: HT-29, 48 h. The procedure, abridged: as §1
In the next assay the test system is MDA-MB-231. Put plainly: Antiproliferative activity against human MDA-MB-231 cells assessed as inhibition of cell proliferation measured after 48 hrs by MTT assay. It is filed as functional, cell-based. The settings on record: MDA-MB-231, 48 h. The essentials: as §1
A general note: Tetrazolium assays rely on reduction of a dye to a coloured formazan, in cell work by metabolically active cells.

Each structure is given as a SMILES string.

Take `COc1ccc(-c2cc(-c3cc(OC)c(OC)c(OC)c3)nc(-c3ccccc3)n2)cc1`: the Activity was 22.5% with HCT-116 [1]; 5.6% at Tubulin (Homo sapiens) [2]; 0.9% with HCT-116 [3]; 28.3% with HCT-116 [4]; 88.8% on Tubulin (Homo sapiens) [6]; 48.3% in the assay on HCT-116 [7]. For the same compound, the IC50 with HCT-116 [5] came out at 4.78 µM; in the assay on HT-29, 4.23 µM; in the assay on MDA-MB-231, 3.39 µM.

As for `COc1cc(-c2cc(-c3ccc(C)cc3)nc(-c3ccccc3)n2)cc(OC)c1OC`, the IC50 with HCT-116 [5] was 15.7 µM; with HT-29, over 25 µM; in the assay on MDA-MB-231, 5.11 µM.

`COc1cc2c(c(OC)c1OC)-c1ccc(OC)c(=O)cc1[C@@H](NC(C)=O)CC2` [COLCHICINE]: the Activity in the assay on HCT-116 [1] came to 1.9%; in the assay with HCT-116 [3] it was 2.9%; with HCT-116 [4] it was 38.8%; in the assay on HCT-116 [7] it was 56.4%. Also, the IC50 in the assay on HCT-116 [5] is 5.13 µM; with HT-29, 5.19 µM; with MDA-MB-231 it was 0.93 µM.

`COc1ccc(-c2cc(-c3cc(OC)c(OC)c(OC)c3)nc(-c3ccccc3)n2)c(OC)c1`: the IC50 in the assay on HCT-116 [5] is over 25 µM; with HT-29, over 25 µM; in the assay on MDA-MB-231, 1.44 µM.

For `COc1cc(-c2cc(-c3cccc4ccccc34)nc(-c3ccccc3)n2)cc(OC)c1OC`, the Activity amounted to 26.4% in the assay on HCT-116 [1]; 78.5% on Tubulin (Homo sapiens) [2]; 0.3% in the assay on HCT-116 [3]; 23.7% in the assay on HCT-116 [4]; 8.1% on Tubulin (Homo sapiens) [6]; 49.6% with HCT-116 [7]. The IC50 in the assay with HCT-116 [5] turned out to be 4.93 µM; in the assay on HT-29, 4.73 µM; with MDA-MB-231 it was 3.24 µM.

As for `COc1cc(-c2cc(-c3ccc(N)cc3)nc(-c3ccccc3)n2)cc(OC)c1OC`, the IC50 was 12.3 µM with HCT-116 [5], over 25 µM in the assay on HT-29 and 1.01 µM in the assay with MDA-MB-231.

Take `COc1cc(-c2cc(-c3cccc(O)c3)nc(-c3ccccc3)n2)cc(OC)c1OC`: the values for the IC50 in the assay with HCT-116 [5], in the assay on HT-29 and with MDA-MB-231 were 20.4 µM, over 25 µM and 1.99 µM, respectively.

For `COc1cc(-c2cc(-c3ccccc3)nc(-c3ccccc3)n2)cc(OC)c1OC`, the IC50 in the assay with HCT-116 [5] was found to be 9.95 µM; in the assay with HT-29, 7.93 µM; with MDA-MB-231 it was 5.87 µM.

Turning to `COc1cc(-c2cc(-c3ccc(Cl)cc3)nc(-c3ccccc3)n2)cc(OC)c1OC`, the IC50 in the assay on HCT-116 [5] was 7.98 µM; in the assay on HT-29, 6.23 µM; in the assay with MDA-MB-231, over 25 µM.

Take `COc1cc(-c2cc(-c3cccc([N+](=O)[O-])c3)nc(-c3ccccc3)n2)cc(OC)c1OC`: the results for the 50% inhibitory concentration (IC50) in the assay with HCT-116 [5], in the assay with HT-29 and with MDA-MB-231 were over 25 µM, over 25 µM and 2.44 µM, respectively.

Turning to `COc1cc(-c2cc(-c3cccs3)nc(-c3ccccc3)n2)cc(OC)c1OC`, the IC50 with HCT-116 [5] was 17 µM; in the assay with HT-29 it was over 25 µM; with MDA-MB-231, 5.11 µM.

In the case of `COc1cc(-c2cc(-c3ccc(Br)cc3)nc(-c3ccccc3)n2)cc(OC)c1OC`, the results for the IC50 in the assay with HCT-116 [5], in the assay on HT-29 and with MDA-MB-231 were 4.32 µM, 3.17 µM and over 25 µM, respectively.

For the compound `COc1cc(-c2cc(-c3ccc(O)cc3O)nc(-c3ccccc3)n2)cc(OC)c1OC`, the Activity with HCT-116 [1] came out at 35.4%; on Tubulin (Homo sapiens) [2], 11.3%; with HCT-116 [3] it was 0.6%; with HCT-116 [4] it was 28.7%; at Tubulin (Homo sapiens) [6] it was 79.5%; in the assay with HCT-116 [7] it was 35.2%. Besides, the IC50 in the assay with HCT-116 [5] is 5.89 µM; in the assay with HT-29 it was 4.96 µM; in the assay on MDA-MB-231 it was 0.81 µM.

For the compound `COc1cc(-c2cc(-c3ccc(O)cc3)nc(-c3ccccc3)n2)cc(OC)c1OC`, the IC50 in the assay with HCT-116 [5] was determined as 11.8 µM; in the assay on HT-29, 11.3 µM; with MDA-MB-231, 1.6 µM.

The IC50 is the concentration that inhibits the measured activity by half.

(Values after ChEMBL document CHEMBL4725329, “Anti-proliferative potential of triphenyl substituted pyrimidines against MDA-MB-231, HCT-116 and HT-29 cancer cell lines” (Bioorg Med Chem Lett, 2020).)
